From ChEMBL document CHEMBL1126246, “Ester and amide derivatives of E64c as inhibitors of platelet calpains” (J Med Chem, 1992) come the findings set out here.

One assay deals with T1, Calpain-1 catalytic subunit (Homo sapiens, UniProt P07384).
T1 sequence (P07384 whole entry): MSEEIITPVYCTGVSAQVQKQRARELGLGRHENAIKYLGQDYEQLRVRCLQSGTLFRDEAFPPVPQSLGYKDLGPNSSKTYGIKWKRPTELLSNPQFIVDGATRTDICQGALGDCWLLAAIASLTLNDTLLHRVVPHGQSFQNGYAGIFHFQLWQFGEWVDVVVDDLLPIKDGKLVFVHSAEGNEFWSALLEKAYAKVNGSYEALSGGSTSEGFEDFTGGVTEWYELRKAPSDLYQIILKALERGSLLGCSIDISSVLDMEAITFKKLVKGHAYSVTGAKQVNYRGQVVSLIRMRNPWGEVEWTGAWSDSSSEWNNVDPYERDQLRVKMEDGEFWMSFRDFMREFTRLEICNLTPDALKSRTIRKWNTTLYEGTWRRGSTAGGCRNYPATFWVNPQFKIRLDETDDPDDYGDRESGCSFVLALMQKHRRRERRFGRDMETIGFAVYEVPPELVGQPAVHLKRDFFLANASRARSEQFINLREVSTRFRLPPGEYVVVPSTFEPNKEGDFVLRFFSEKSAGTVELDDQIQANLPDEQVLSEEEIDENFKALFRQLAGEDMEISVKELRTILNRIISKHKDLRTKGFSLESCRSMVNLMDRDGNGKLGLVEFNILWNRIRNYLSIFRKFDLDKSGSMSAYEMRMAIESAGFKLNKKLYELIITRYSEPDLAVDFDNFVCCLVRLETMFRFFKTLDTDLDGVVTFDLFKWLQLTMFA
Briefly: The calpain inhibitory activity(I 50) was measured as ability to enter the platelet and inhibit calpain in the intact cells(assay 3); (-)indicates little inhibition by 444 uM. It counts as cell-based.
Settings: not given
The gist of the method:
(§1)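 Washed human platelets (6 × 10⁸/mL, Hank's buffer) were preincubated with compound in DMSO at 30 °C for 15 min. Final concentrations were 0.8, 5.5, 44 or 440 μM. A23187 plus CaCl₂ was added for 10 min at room temperature. Samples were boiled in SDS sample buffer with leupeptin, run on 8% SDS-PAGE and stained with Coomassie. Loss of actin-binding protein and talin was scored.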
As to `CC(C)CCNC(=O)[C@H](CC(C)C)NC(=O)[C@H]1O[C@@H]1C(=O)NCCc1c[nH]c2ccc(O)cc12`, the I50 result was “Little inhibition”.
Same read-out and setting: then `CCCCC(COC(=O)[C@H]1O[C@@H]1C(=O)N[C@@H](CC(C)C)C(=O)NCCC(C)C)NC(=O)[C@H](CC(C)C)NC(=O)OCc1ccccc1` (stereo partly drawn), with “Little inhibition”.
Regarding `CC(C)CCNC(=O)[C@H](CC(C)C)NC(=O)[C@H]1O[C@@H]1C(=O)O` [E-64C], the I50 entry is “Little inhibition”.

Another assay has as its target T1, Calpain-1 catalytic subunit. Briefly: The calpain inhibitory activity(I 50) was measured as ability to enter the platelet to inhibit calpain after cell lysis(assay 2). The conditions noted are these: read-out: I50. The method in brief:
(§2)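 Washed human platelets (7 × 10⁸/mL, Hank's) were exposed to inhibitor for 15 min at 30 °C. Cells were diluted in Tyrode-HEPES pH 7.4, pelleted twice to remove free drug, resuspended in Hank's and equilibrated 3 min. They were then lysed with Triton X-100 plus CaCl₂ and [³H]casein for 20 min at 30 °C. TCA-soluble counts were measured. I50 came from a five-concentration line.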
For the compound `CC(C)CCNC(=O)[C@H](CC(C)C)NC(=O)[C@H]1O[C@@H]1C(=O)OCCF`, the IC50 amounted to 3 µM.
The same measure, in the same setting: then `CC(C)CCNC(=O)[C@H](CC(C)C)NC(=O)[C@H]1O[C@@H]1C(=O)OCC(Br)(Br)Br`, with 5 µM.
Still for that read-out and setting: then `CC(C)CCNC(=O)[C@H](CC(C)C)NC(=O)[C@H]1O[C@@H]1C(=O)OCCCl`, with 0.3 µM; and `CC(C)CCNC(=O)[C@H](CC(C)C)NC(=O)[C@H]1O[C@@H]1C(=O)Oc1ccc2[nH]cc(CCNC(=O)OC(C)(C)C)c2c1`, with 2 µM; and `CC(C)CCNC(=O)[C@H](CC(C)C)NC(=O)[C@H]1O[C@@H]1C(=O)OCc1ccccc1Cl`, with 2 µM.
With `CC(C)CCNC(=O)[C@H](CC(C)C)NC(=O)[C@H]1O[C@@H]1C(=O)NCCc1c[nH]c2ccc(O)cc12`, the IC50 is 4 µM.
On the same count and under the same terms, then `CC(C)CCNC(=O)[C@H](CC(C)C)NC(=O)[C@H]1O[C@@H]1C(=O)OCC(Cl)(Cl)Cl`, with 1 µM; and `CC(C)CCNC(=O)[C@H](CC(C)C)NC(=O)[C@H]1O[C@@H]1C(=O)OCCBr`, with 2 µM.
Still for that read-out and setting: then `CC(C)CCNC(=O)[C@H](CC(C)C)NC(=O)[C@H]1O[C@@H]1C(=O)OCC(F)(F)F`, with 2 µM; and `CC(C)CCNC(=O)[C@H](CC(C)C)NC(=O)[C@H]1O[C@@H]1C(=O)OCCI`, with 6 µM.
Consider `CCOC(=O)[C@H]1O[C@@H]1C(=O)N[C@@H](CC(C)C)C(=O)NCCC(C)C` [ALOXISTATIN], for which the IC50 worked out at 4 µM.

The next assay shares this target. Briefly: The calpain inhibitory activity(I 50) was measured as ability to enter the platelet to inhibit calpain after cell lysis(assay 2); (-)indicates little inhibition by 444 uM.
Settings: not given
The gist of the method:
as §2
In the case of `CC(C)CCNC(=O)[C@H](CC(C)C)NC(=O)[C@H]1O[C@@H]1C(=O)O` [E-64C], the I50 result is “Little inhibition”.

For the next assay the target is unchanged. Briefly: The ability of compound to inhibit calpain in a preparation of lysed platelets was measured with a caseinolytic assay(assay 1). Conditions: read-out: I50. The gist of the method:
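Washed human platelets (6 × 10⁸/mL) in Hank's solution were preincubated with inhibitor at 30 °C for 3 min. CaCl₂, Triton X-100 and [³H]casein were then added and incubated 20 min at 30 °C. The reaction was stopped with TCA, and TCA-soluble radioactivity was counted. I50 was estimated from fractional inhibition at five inhibitor concentrations.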
As to `CC(C)CCNC(=O)[C@H](CC(C)C)NC(=O)[C@H]1O[C@@H]1C(=O)OCCF`, the IC50 stood at 0.5 µM.
Still for that read-out and setting: the figure for `CC(C)CCNC(=O)[C@H](CC(C)C)NC(=O)[C@H]1O[C@@H]1C(=O)OCCCl` is 2 µM; for `CC(C)CCNC(=O)[C@H](CC(C)C)NC(=O)[C@H]1O[C@@H]1C(=O)Oc1ccc2[nH]cc(CCNC(=O)OC(C)(C)C)c2c1` it is 2 µM.
Same read-out and setting: the figure for `CC(C)CCNC(=O)[C@H](CC(C)C)NC(=O)[C@H]1O[C@@H]1C(=O)NCCc1c[nH]c2ccc(O)cc12` is 6 µM.
Still for that read-out and setting: then `CC(C)CCNC(=O)[C@H](CC(C)C)NC(=O)[C@H]1O[C@@H]1C(=O)OCC(Cl)(Cl)Cl`, with 0.7 µM; and `CCCCC(COC(=O)[C@H]1O[C@@H]1C(=O)N[C@@H](CC(C)C)C(=O)NCCC(C)C)NC(=O)[C@H](CC(C)C)NC(=O)OCc1ccccc1` (stereo partly drawn), with 100 µM; and `CC(C)CCNC(=O)[C@H](CC(C)C)NC(=O)[C@H]1O[C@@H]1C(=O)OCCBr`, with 1 µM.
On to `CCOC(=O)[C@H]1O[C@@H]1C(=O)N[C@@H](CC(C)C)C(=O)NCCC(C)C` [ALOXISTATIN], for which the IC50 amounted to 4 µM.
The same measure, in the same setting: the figure for `CC(C)CCNC(=O)[C@H](CC(C)C)NC(=O)[C@H]1O[C@@H]1C(=O)O` [E-64C] is 0.04 µM.

The target is the same in the next assay. Briefly: The calpain inhibitory activity(I 50) was measured as ability to enter the platelet and inhibit calpain in the intact cells(assay 3); (+)indicates substantial inhibition by 5-44 uM. It counts as cell-based.
Settings: not given
The gist of the method: as §1
As for `CC(C)CCNC(=O)[C@H](CC(C)C)NC(=O)[C@H]1O[C@@H]1C(=O)OCCF`, the I50 entry was “substantial inhibition by 5-44 uM”.
For the compound `CC(C)CCNC(=O)[C@H](CC(C)C)NC(=O)[C@H]1O[C@@H]1C(=O)OCC(Br)(Br)Br`, the I50 entry is given as “substantial inhibition by 5-44 uM”.
The same measure, in the same setting: then `CC(C)CCNC(=O)[C@H](CC(C)C)NC(=O)[C@H]1O[C@@H]1C(=O)OCCCl`, with “substantial inhibition by 5-44 uM”; and `CC(C)CCNC(=O)[C@H](CC(C)C)NC(=O)[C@H]1O[C@@H]1C(=O)Oc1ccc2[nH]cc(CCNC(=O)OC(C)(C)C)c2c1`, with “substantial inhibition by 5-44 uM”; and `CC(C)CCNC(=O)[C@H](CC(C)C)NC(=O)[C@H]1O[C@@H]1C(=O)OCc1ccccc1Cl`, with “substantial inhibition by 5-44 uM”.
The same measure, in the same setting: then `CC(C)CCNC(=O)[C@H](CC(C)C)NC(=O)[C@H]1O[C@@H]1C(=O)OCC(Cl)(Cl)Cl`, with “substantial inhibition by 5-44 uM”.
The same measure, in the same setting: the entry for `CC(C)CCNC(=O)[C@H](CC(C)C)NC(=O)[C@H]1O[C@@H]1C(=O)OCCBr` is “substantial inhibition by 5-44 uM”; for `CC(C)CCNC(=O)[C@H](CC(C)C)NC(=O)[C@H]1O[C@@H]1C(=O)OCC(F)(F)F` it is “substantial inhibition by 5-44 uM”; for `CC(C)CCNC(=O)[C@H](CC(C)C)NC(=O)[C@H]1O[C@@H]1C(=O)OCCI` it is “substantial inhibition by 5-44 uM”.
In the case of `CCOC(=O)[C@H]1O[C@@H]1C(=O)N[C@@H](CC(C)C)C(=O)NCCC(C)C` [ALOXISTATIN], the I50 entry is on record as “substantial inhibition by 5-44 uM”.

A further assay has the same target. Briefly: The ability of compound to inhibit calpain in a preparation of lysed platelets was measured with a caseinolytic assay(assay 1); (+) indicates the compound was inhibitory, but I50 was not determined.
Settings: not given
For the compound `CC(C)CCNC(=O)[C@H](CC(C)C)NC(=O)[C@H]1O[C@@H]1C(=O)OCC(Br)(Br)Br`, the I50 result is on record as “substantial inhibition by 5-44 uM”.
Still for that read-out and setting: the entry for `CC(C)CCNC(=O)[C@H](CC(C)C)NC(=O)[C@H]1O[C@@H]1C(=O)OCc1ccccc1Cl` is “substantial inhibition by 5-44 uM”.
The same measure, in the same setting: the entry for `CC(C)CCNC(=O)[C@H](CC(C)C)NC(=O)[C@H]1O[C@@H]1C(=O)OCC(F)(F)F` is “substantial inhibition by 5-44 uM”; for `CC(C)CCNC(=O)[C@H](CC(C)C)NC(=O)[C@H]1O[C@@H]1C(=O)OCCI` it is “substantial inhibition by 5-44 uM”.
